An excerpt weighted towards active compounds, which were near 4.9% of everything screened.
CHT allo act: allosteric activators of human choline transporter CHT; Q9GZV3; CHT-expressing cells, membrane potential dye, choline EC20; stronger effect = higher value; LV-AA mutant CHT in HEK293 cells; B-score at 10 µM; actives 0.49% (n = 310,000);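 active = initial fluorescence not abnormally high and integrated response B-score, plate-corrected, over 3 SD above library mean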
CHT inh: inhibits the human high affinity choline transporter; Q9GZV3; CHT-expressing cells, membrane potential dye, choline response; stronger effect = lower value; actives 0.86% (n = 310,000); B-score at 10 µM;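 active = B-score over 3 SD under the library average, and starting fluorescence ratio not unusually high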;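 note: choline stimulus applied at its EC90 after an EC20 pre-addition; B-score computed on integrated fluorescence ratio after choline addition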
PHOSPHO1 block: PHOSPHO1 (human) inhibition | Q8TCT1 | recombinant PHOSPHO1, absorbance phosphatase assay | inhibition, % at 13.3 µM | actives 1.1% (n = 290,000) | AID 1565; in the data active = inhibition above about 60%
Target sequence (Q8TCT1 whole entry, looked up): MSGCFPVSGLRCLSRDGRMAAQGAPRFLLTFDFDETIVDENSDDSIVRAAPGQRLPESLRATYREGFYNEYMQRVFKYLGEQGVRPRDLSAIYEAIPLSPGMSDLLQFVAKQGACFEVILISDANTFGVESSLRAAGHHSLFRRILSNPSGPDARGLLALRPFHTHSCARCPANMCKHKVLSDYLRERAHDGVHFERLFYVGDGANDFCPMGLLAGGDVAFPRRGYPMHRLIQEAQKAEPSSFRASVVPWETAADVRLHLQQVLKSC
HSF-1 act: increases HSF-1 driven luciferase reporter signal | activation, % at 9 µM | AID 504408 | NIH3T3-HGL HSF-1 luciferase reporter, MG132, 8 h; 100% = twice DMSO control signal | actives 1.7% (n = 300,000);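 active = mean replicate activation of at least 50% with a set share of replicates each reaching 50%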
Hep lipid drop: hepatic lipid droplet formation modulation. actives 0.4% (n = 240,000). AML12 mouse hepatocytes, oleate lipid droplets, BODIPY imaging. inhibition, % at 6.5 µM. AID 1656;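 active = lipid droplet intensity inhibited by at least 50%, with more than 500 cells counted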
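System: AML12 hepatocytes (mouse). Probe or stimulus: oleic acid at 100 µM to induce lipid droplet formation. Times: overnight treatment with compound plus oleate. Detection: Image-based BODIPY and DAPI two-channel analysis. Evaluation: percent inhibition of filter-corrected integrated lipid droplet intensity per well.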
HSF1 inhib: HSF1 inhibition | NIH3T3-HGL HSE-luciferase, MG132-induced, luminescence 8 h; stronger effect = lower value | activity change, negative = inhibition, % at 7.5 µM (by protocol) | actives 0.77% (n = 300,000);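 active = more than half of replicate wells show activity change below -50%, luminescence cut by over half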;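 note: luciferase reports HSF-1 transcriptional activity via heat shock element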
Of the large screens only hits and unclear results are named; the others gave an inactive call.

CC(OC(=O)CNC(=O)C12CC3CC(CC(C3)C1)C2)C(=O)Nc1ncc(Cl)cc1Cl (stereo not given)	none
O=C(CSC1=NNC(c2ccccn2)S1)Nc1cccc(Cl)c1 (stereo not given)	none
O=c1o[nH]c(-c2ccccc2)c1-c1ccccc1	HSF1 inhib -60 (no result: PHOSPHO1 block, Hep lipid drop)
COc1ccc(N=N/C(=C\O)C(=O)c2cccs2)cc1	HSF-1 act 66.8
COc1cccc(C(=O)NC2CCCC2)c1	HSF-1 act 70
Cc1ccc(NC(=S)Nc2cccc3cnccc23)cc1	none
C=CCSc1nnc(-c2ccc(Cl)cc2Cl)o1	HSF-1 act 57.1
COc1cc(CNc2ccccc2SC)ccc1O	PHOSPHO1 block 72 (no result: Hep lipid drop)
Cc1ccc(-n2c(C3CC3c3ccc(Cl)cc3)n[nH]c2=S)cc1 (stereo not given)	PHOSPHO1 block 97
Cc1cccc(N(C(=O)c2cnc3n(c2=O)CCS3)C2CCCCC2)c1	none
Cc1nnc(SCC(=O)Nc2sc3c(c2C#N)CCCCC3)n1N	PHOSPHO1 block 61
COc1ccc(NC(=O)c2csc(Cc3ccc(Cl)cc3)n2)cc1	none
O=C(COC(=O)c1ccc2c(c1[N+](=O)[O-])C(=O)c1ccccc1C2=O)NC1CC1	HSF-1 act 124
CCOc1ncccc1C(=O)N1CCN(Cc2ccc3c(c2)OCO3)CC1	none
COCc1cc(C)nc(OCC(=O)N/N=C/c2ccco2)c1C#N	none
Cc1ccc(-c2nc3ccccc3[nH]2)s1	HSF-1 act 51
CC(C)Cc1nnc(NC(=O)CCC(=O)N2CCN(c3ccccc3)CC2)s1	none
CCCc1[nH]nc2c1C(c1cc(OC)cc(OC)c1)C(C#N)=C(N)O2 (stereo not given)	none
O=C(O)CCCN1C(=O)/C(=C\c2ccccc2OCc2ccccc2)SC1=S	CHT inh -7.7
O=C(/C=C/Nc1ccc(F)cc1Br)c1ccccc1	HSF1 inhib -66
Cc1[nH]n(-c2ccc(Cl)cc2)c(=O)c1/C=N/c1nnc(-c2ccccc2)s1	none
C/C(=N/OCc1ccc(Br)cc1)c1ccccn1	HSF-1 act 84
CCOc1ccc(CCNC(=O)COn2nnc3ccc(S(=O)(=O)N4CCOCC4)cc32)cc1OCC	none (no result: PHOSPHO1 block, Hep lipid drop)
Cc1ccc(-n2c(C)cc(/C([O-])=C(/C(=S)Nc3ccc(F)c(Cl)c3)[n+]3ccccc3)c2C)cc1	PHOSPHO1 block 83.7
CCOC(=O)c1nc2sc3c(c2c(=O)[nH]1)CCCC3	none
COc1cccc(N2CCN(c3ncccn3)CC2)c1	HSF-1 act 72.7 (no result: Hep lipid drop)
O=C(Nc1ccc2c(c1)OCCO2)c1ccc(Br)s1	none
Cn1c(CNC(=O)CNC(=O)c2ccccc2F)cc(=O)n(C)c1=O	none
Nc1cc(-c2ccccc2)n2c(n1)nc1ccccc12	none (no result: Hep lipid drop)
Cc1ccc(-n2ncc3c(=O)[nH]c(SCC(=O)N4CCCc5ccccc54)nc32)cc1	none
O=C(Cc1cccs1)Nc1nc2ccccc2s1	HSF-1 act 66 (no result: Hep lipid drop)
COc1cc(NC(=O)CSc2nnnn2-c2ccccc2)cc(OC)c1OC	HSF1 inhib -64
CCOC(=O)c1ccc(Oc2cn[nH]c2-c2ccc(O)cc2O)cc1	none
CCOC(=O)CN(C(=O)CSc1nnc(COc2ccc(OC)cc2)n1C)c1ccccc1	PHOSPHO1 block 73.5 (no result: Hep lipid drop)
CCN1CCc2c(sc(NC(=O)c3cc4ccccc4cc3OC)c2C(N)=O)C1	HSF1 inhib -51
CN1c2ccsc2C(O)=C(C(=S)Nc2ccccc2)S1(=O)=O	PHOSPHO1 block 94
CCOC(=O)c1c(NC(=O)c2nn(CC)cc2Br)c(C#N)nn1-c1ccccc1	HSF-1 act 52
Cc1cc(-n2c(C)cc(C(=O)CSc3ccc4c(c3)OCCO4)c2C)no1	PHOSPHO1 block 71.1 (no result: Hep lipid drop)
Nc1cc(N)nc(SCC(=O)Nc2ccc(Br)cc2Cl)n1	HSF-1 act 62 (no result: Hep lipid drop)
N#C/C(=C\C=C\c1ccccc1[N+](=O)[O-])C(=O)NC1CCCCC1	HSF-1 act 82
CC(NC(=O)C(c1ccccc1)c1ccccc1)c1ccccc1 (stereo not given)	none (no result: PHOSPHO1 block, Hep lipid drop)
Cc1cc(NC(=O)COc2coc(CN3CCN(c4ccccc4)CC3)cc2=O)no1	none (no result: PHOSPHO1 block, Hep lipid drop)
CCN1/C(=C/C=C/c2oc3ccc(-c4ccccc4)cc3[n+]2CC)Oc2ccc(-c3ccccc3)cc21	HSF-1 act 103, Hep lipid drop 120
CCNC(=O)CC1C(=O)N(CC)C(=S)N1NC(=O)c1ccccc1 (stereo not given)	none
COc1ccc2c(C)cc3n[nH]c(=S)n3c2c1	PHOSPHO1 block 67
CCNc1nc(SCC(=O)OC)nc(N(C)C)n1	none
C/C(CC(=O)NCCCN1CCOCC1)=N\NC(=O)COc1ccc(C)cc1	none
C=CCSc1nnc(-c2cccnc2)o1	none
COc1cc(Cl)cc(/C=C/c2ccc3ccccc3n2)c1OC(C)=O	HSF-1 act 183.3
Cc1c(OC(=O)c2ccc([N+](=O)[O-])cc2)c2c(c[n+]1C)COC(C)(C)OC2	PHOSPHO1 block 103 (no result: Hep lipid drop)
CN(C)c1ccc(NC(=O)COC(=O)CCC(=O)c2ccc(F)cc2)cc1	PHOSPHO1 block 99.7
CC1CC(=O)N(CC(=O)NCc2ccco2)c2ccccc2S1 (stereo not given)	HSF-1 act 61
COc1ccc(Cn2c3nc4ccccc4nc3c3c(=O)n(Cc4ccco4)cnc32)cc1	none (no result: CHT allo act, CHT inh, HSF-1 act, HSF1 inhib)
S=C(Nc1ccc(-c2nc3ccccc3[nH]2)cc1)Nc1cccnc1	HSF-1 act 59
Cc1cc(NC(=O)c2ccc(Cl)cc2)no1	none
Cc1ccc(OCC(=O)NCCNC(=O)c2ccco2)cc1	none
O=C(CCNC(=O)c1ccc(Br)o1)NC1CCCC1	none (no result: HSF-1 act, HSF1 inhib)
O=[N+]([O-])c1ccc(O)c(C=Nc2ccc3c(c2)OCCO3)c1	HSF1 inhib -64
Cc1ccc(N2C(=O)N(CC(=O)Nc3ccc([N+](=O)[O-])cc3)C(=O)C2C)cc1 (stereo not given)	none
Cc1cc(N2CCCCC2)nc2ccc(NC(=O)c3ccc(Br)o3)cc12	none
CC1(C)OC2C(O1)[C@@H](CO)O[C@H]2n1cnc2c(N)ncnc21 (stereo not given in full)	none
COc1ccc(-n2ncc3c(N(C)C4CCCCC4)ncnc32)cc1	HSF1 inhib -85.0
COc1cccc(-c2c(C(=O)N/N=C(\C)c3ccco3)nnn2-c2nonc2N)c1	none
COc1cccc(N2CCN(C(=S)Nc3ccc(F)cc3)CC2)c1	none
Cc1cc(C)c2nc(NC(=O)c3ccc(OCC4CCCO4)cc3)sc2c1 (stereo not given)	none
CC(NC(=O)COC(=O)Cc1ccc(-c2ccccc2)cc1)c1ccccc1 (stereo not given)	none
COc1cc(/C=N/Nc2snc(SC)c2C#N)ccc1O	HSF-1 act 74.6 (no result: Hep lipid drop)
Cc1ccc(C)c(S(=O)(=O)NC2CCS(=O)(=O)C2)c1 (stereo not given)	none (no result: PHOSPHO1 block, Hep lipid drop)
CCOC(=O)c1c(NC(NC(=O)C(C)C)C(Cl)(Cl)Cl)sc2c1CCC2 (stereo not given)	none
CCN1CCN(C(=O)/C=C/c2ccc(C)cc2)CC1	none
